Compounds with a hit are over-represented: about 4.4% of the library has one in this group of screens.
NR3A LBD binder: modulators (binders) of human NR3A ligand-binding domain; NR3A LBD differential scanning fluorimetry, Tm shift; 0% = protein alone, 100% = glycine-bound protein; Tm shift relative to glycine control, % at 25 µM; 2.5% of 340,000 active; AID 1259313;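 active means melting temperature shift of at least 10% of the positive control shift, at one fixed dose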
EBI2 block: antagonists of human EBI2 receptor; AID 651636; EBI2 beta-arrestin recruitment, luminescence, 7a,25-OHC stimulated; 0.81% of 360,000 active; inhibition, % at 5 µM; P32249; in the data active means inhibition above about 38%;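 further: enzyme fragment complementation signal reports receptor beta-arrestin coupling in cells; 0% = agonist plus DMSO wells and 100% = wells without agonist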
Target sequence (P32249 whole entry, looked up, the tested form may be a part): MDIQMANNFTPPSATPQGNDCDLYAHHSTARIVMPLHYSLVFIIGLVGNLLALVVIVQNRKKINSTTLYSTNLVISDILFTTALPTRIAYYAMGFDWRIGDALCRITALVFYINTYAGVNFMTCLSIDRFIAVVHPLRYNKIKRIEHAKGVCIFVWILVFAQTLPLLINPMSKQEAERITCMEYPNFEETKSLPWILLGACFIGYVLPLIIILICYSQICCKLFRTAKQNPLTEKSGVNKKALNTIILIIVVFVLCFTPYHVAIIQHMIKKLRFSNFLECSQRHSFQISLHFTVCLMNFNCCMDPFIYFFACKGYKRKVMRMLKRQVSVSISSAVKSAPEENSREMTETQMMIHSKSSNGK
MPTP inh: blocks calcium-induced mitochondrial swelling. 1.4% of 360,000 active. isolated mouse mitochondria, Ca2+ swelling absorbance, 30 min. AID 602449. inhibition, % at 10 µM;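 active means inhibition of 50% or more, scaled per plate between neutral and stimulator controls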;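 further: 0% = DMSO wells given calcium and 100% = 1 mM EGTA wells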
SENP1 inh: blocks the human SENP1 SUMO protease catalytic domain | Q9P0U3 | recombinant SENP1 catalytic domain, CyPet-SUMO1-YPet FRET cleavage | inhibition, % at 10 µM | 0.21% of 360,000 active;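 active means inhibition at least 30% at 10 µM, raw YFP signal under a set limit, fluorescence ratio 0.5 to 1.5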;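 further: 0% = enzyme with DMSO and 100% = no enzyme wells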
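Compound: 10 µM single point, 0.5% DMSO; Test system: hSENP1 catalytic domain, recombinant; Timing: 50 min reaction at room temperature; Technique: FRET, CFP and YFP emission; Control set: no-enzyme wells low, DMSO-plus-enzyme wells high control.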
An asterisk follows results filed as active.

`CCCOc1ccc(CNC(=S)N/N=C/c2ccc([N+](=O)[O-])cc2)cc1` gave NR3A LBD binder 11*, EBI2 block -1, MPTP inh 12 and SENP1 inh 14.
Screening O=C(Nc1ccccc1)Nc1ccccc1Br returned NR3A LBD binder -12, EBI2 block 0, MPTP inh 5 and SENP1 inh 3.
`O=C(Nc1ccc(-n2cnnn2)cc1)c1cccc(S(=O)(=O)N2CCCC2)c1` gave NR3A LBD binder 1, EBI2 block 2, MPTP inh 0 and SENP1 inh 3.
Screening CN(C)S(=O)(=O)c1ccc(NC(=O)/C=C/c2ccccc2Cl)cc1 returned NR3A LBD binder 27*, EBI2 block 26, MPTP inh 30 and SENP1 inh 1.
`Cc1cc(NC(=S)N(CCCN2CCOCC2)Cc2ccco2)ccc1Cl` gave NR3A LBD binder 13*, EBI2 block -12, MPTP inh 2 and SENP1 inh -2.
For Cc1cc(C)c2c(CN(Cc3ccccc3)Cc3ccccc3)cc(=O)oc2c1 the results were EBI2 block 19, MPTP inh 1 and SENP1 inh -1.
Screening CCc1cc(=O)oc2cc(C)cc(OCC(=O)NCc3ccncc3)c12 returned NR3A LBD binder -1, EBI2 block -11, MPTP inh -2 and SENP1 inh 1.
Screening O=c1nc(-c2ccccc2)c2ccccc2[nH]1 returned NR3A LBD binder 12*, EBI2 block -11, MPTP inh -1 and SENP1 inh -1.
Screening O=C(NCCN1CCOCC1)c1cc2cc([N+](=O)[O-])ccc2s1 returned NR3A LBD binder -1, EBI2 block 2, MPTP inh 0 and SENP1 inh 3.
For O=C1CCC(C(=O)N2CCN(c3ccccc3)CC2)CN1CC1CCCCC1 (stereo not drawn) the results were NR3A LBD binder 10, EBI2 block 5, MPTP inh -2 and SENP1 inh 0.
COc1ccc(C2=CC(=O)C[C@H](c3ccc4c(c3)OCO4)C2)cc1 was read as NR3A LBD binder -3, EBI2 block 41, MPTP inh -2 and SENP1 inh 3.
`O=C(N/N=C/c1ccc(Br)s1)Nc1ccccc1` gave NR3A LBD binder 20*, EBI2 block 19, MPTP inh 1 and SENP1 inh 1.
O=C1C=CC2(O[C@H](c3ccccc3)[C@@H](c3ccccc3)O2)[C@H](Sc2ccccc2O)C1 was read as NR3A LBD binder -3, EBI2 block 72*, MPTP inh -3 and SENP1 inh -7.
`CC(=O)c1nn(-c2ccccc2)cc1C(=O)c1ccc(C)cc1` gave NR3A LBD binder -1, EBI2 block 56*, MPTP inh 2 and SENP1 inh 0.
Screening O=C(CN1C(=O)NC(Cc2c[nH]c3ccccc23)C1=O)Nc1cccc(S(=O)(=O)N2CCCCCC2)c1 (stereo not drawn) returned NR3A LBD binder 16*, EBI2 block -2, MPTP inh -1 and SENP1 inh 3.
CC(C)(C)C(=O)NC1CCN(CC(=O)Nc2ccc3c(c2)OCO3)CC1 was read as NR3A LBD binder 0, EBI2 block 6, MPTP inh 0 and SENP1 inh 1.
CCCCNc1ccc2c3c(cccc13)C(=O)N(CCCC)C2=O was read as NR3A LBD binder 11*, EBI2 block 8, MPTP inh 49 and SENP1 inh -32.
Screening O=C(Nc1ccc2c(c1)CCC2)C1CCN(c2c3c(nc4ncnn24)CCC3)CC1 returned NR3A LBD binder -1, EBI2 block 14, MPTP inh 4 and SENP1 inh 0.
COc1ccccc1-c1noc(CCC(=O)NC2CCCCC2)n1 was read as NR3A LBD binder -1, EBI2 block -5, MPTP inh 1 and SENP1 inh -1.
`COc1ccc(CNC(=O)CN2C(=O)COc3ccc(S(=O)(=O)N4CCC(C)CC4)cc32)cc1` gave NR3A LBD binder 45*, EBI2 block 8, MPTP inh -1 and SENP1 inh 1.
Screening Cc1ccc(-n2nnnc2SCC(=O)Nc2nc(-c3ccc(F)cc3)cs2)cc1C returned NR3A LBD binder 30*, EBI2 block -9, MPTP inh 11 and SENP1 inh 3.
O=C(N=C1SC2CS(=O)(=O)CC2N1c1ccc(Br)cc1)C1CCCO1 (stereo not drawn) was read as NR3A LBD binder 1, EBI2 block -7, MPTP inh -3 and SENP1 inh 2.
For COc1ccccc1NNC(=O)c1cc(C(C)(C)C)nn1Cc1ccccc1 the results were NR3A LBD binder 1, EBI2 block 11, MPTP inh 3 and SENP1 inh 2.
